# Residues, ends and D or L forms follow the SMILES beside them.
# Columns and labels:
# [1] = test system: PCNA replication foci in NIH3T3 cells; type: cell-based, murine; details: for foci formation and co-localization with PCNA during S-phase: 24–48 h
# How it was run: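 Murine NIH3T3 cells were kept in DMEM with 10% FBS and penicillin/streptomycin at 37 °C, 10% CO₂. Cells (2*10⁵ per glass-bottom dish) were seeded 24 h before ExGen500 co-transfection with 3 μg total plasmid (CFP-PCNA plus YFP fusion). Confocal imaging at 24–48 h. Co-transfected cells were counted and binned by pattern, e.g. "no foci" (diffuse CFP-PCNA, diffuse nuclear YFP).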
# hEXO1 = details: hEXO1-hMLH1 interaction, ref [15], cited from earlier work
# PCNA = PCNA (Homo sapiens, UniProt P12004); assay: Isothermal titration calorimetry of hEXO1 peptides with purified PCNA; type: binding; details: ITC, 30 °C, pH 7.5; 18 μM PCNA, 200 μM p22; no dilution effects in pure buffer
# PCNA, sequence (P12004 whole entry): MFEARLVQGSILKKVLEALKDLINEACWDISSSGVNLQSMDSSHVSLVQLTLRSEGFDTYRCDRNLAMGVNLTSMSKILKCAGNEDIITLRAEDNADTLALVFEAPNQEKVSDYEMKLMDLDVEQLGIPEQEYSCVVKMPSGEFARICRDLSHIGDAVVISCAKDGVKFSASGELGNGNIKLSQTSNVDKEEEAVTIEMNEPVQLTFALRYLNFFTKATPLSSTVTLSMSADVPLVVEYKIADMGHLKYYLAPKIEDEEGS
# [2] = test system: PCNA replication foci in HCT116 cells; assay: Co-localization with PCNA in replication foci in HCT116 cells; type: cell-based; details: HCT116 cell line (hMLH1 deficient); Fig. S5
# [3] = NIH3T3 cells co-transfected with CFP-PCNA
compound,measurement,setting,value
"hMSH6: fusion protein, CFP or YFP tagged MMR protein",foci formation and co-localization with PCNA during S-phase,[1]; [3],form PCNA co-localizing foci throughout S-phase
hEXO1-hMLH1: hEXO1-hMLH1 complex,exonuclease activity on heteroduplex substrate,hEXO1; heteroduplex substrate,inhibits exonuclease activity on a heteroduplex substrate
same,exonuclease activity on homoduplex substrate,hEXO1; homoduplex substrate,did not inhibit exonuclease activity on a homoduplex substrate
CC[C@H](C)[C@H](NC(=O)[C@H](CCC(N)=O)NC(=O)[C@H](CC(C)C)NC(=O)CNC(=O)[C@@H]1CCCN1C(=O)[C@H](CCCCN)NC(=O)[C@@H](N)CC(N)=O)C(=O)N[C@@H](CCCCN)C(=O)N[C@@H](CC(C)C)C(=O)N[C@@H](CC(N)=O)C(=O)N[C@@H](CCC(=O)O)C(=O)N[C@@H](CC(C)C)C(=O)N[C@@H](Cc1c[nH]c2ccccc12)C(=O)N[C@@H](CCCCN)C(=O)N[C@@H](CC(N)=O)C(=O)N[C@@H](Cc1ccccc1)C(=O)NCC(=O)N[C@@H](Cc1ccccc1)C(=O)N[C@@H](CCCCN)C(=O)N[C@@H](CCCCN)C(=O)N[C@@H](CC(=O)O)C(=O)N[C@@H](CO)C(=O)O [hEXO1 p22] (H-NKPGLQIKLNELWKNFGFKKDS-OH; N-terminus and C-terminus assumed),heat exchange of binding reaction with PCNA,PCNA,exothermic heat exchange
human exonuclease 1 [YFP-hEXO1],Small foci (CFP-PCNA),"[1]; CFP channel (CFP-PCNA) in cells co-expressing the hEXO1 protein, early S-phase foci, 50 co-transfected cells",28%
same,Large foci (CFP-PCNA),"[1]; CFP channel (CFP-PCNA) in cells co-expressing the hEXO1 protein, late S-phase foci, 50 co-transfected cells",12%
same,Mid Foci (CFP-PCNA),"[1]; CFP channel (CFP-PCNA) in cells co-expressing the hEXO1 protein, mid S-phase foci, 50 co-transfected cells",14%
same,cells showing diffuse nuclear staining,[1]; [3],40%
same,foci formation and co-localization with PCNA during S-phase,[1]; [3],co-localize in discrete nuclear foci
same,sub-cellular localization,"[1]; NIH3T3 cells, confocal imaging",only rarely observed in the cytoplasm
same,co-localization with PCNA in replication foci,[2],co-localize with PCNA in replication foci in the HCT116 cell line

# — article PMC4586255 (DNA repair, 2010)
